Laboratory results as given in ChEMBL document CHEMBL3616431, “Exploring the 3-piperidin-4-yl-1H-indole scaffold as a novel antimalarial chemotype” (Eur J Med Chem, 2015).

Tests used:
[1] = system: Plasmodium falciparum; experiment: Antimalarial activity against chloroquine-resistant Plasmodium falciparum Dd2 infected in human erythrocyte assessed as growth inhibition at 5 uM by SYBR Green-1 assay; assay type: functional
How it was run: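 Erythrocytic-stage P. falciparum Dd2 growth inhibition at a fixed 5 µM single concentration. Synchronized ring-stage parasites in RPMI-1640 with 0.5% AlbuMAX II, 1.0% hematocrit, 1.0% initial parasitemia. Incubated 72 h under standard culture conditions, then stained with SYBR Green I (1:5,000). Fluorescence read at ex 494 nm, em 530 nm after room-temperature storage.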

[2] = system: Plasmodium falciparum; experiment: Antimalarial activity against chloroquine-resistant Plasmodium falciparum Dd2 infected in human erythrocyte assessed as growth inhibition by SYBR Green-1 assay; assay type: functional, organism-based
How it was run: (§1)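 Dose-response EC50 against Dd2 and 3D7. Synchronized ring-stage parasites in RPMI-1640 with 0.5% AlbuMAX II, 1.0% hematocrit, 1.0% initial parasitemia. Triplicate 12-point 2-fold serial dilutions, incubated 72 h under standard culture conditions. Read-out by SYBR Green I (1:5,000) fluorescence, ex 494/em 530 nm. EC50 by non-linear regression after background subtraction and normalization.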

[3] = Selectivity index, ratio of EC50 for human HepG2A16 cells to EC50 for chloroquine-resistant Plasmodium falciparum Dd2 infected in human erythrocyte; assay type: toxicity; conditions: read-out: Ratio EC50
How it was run: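 Selectivity index computed as HepG2 A16 MTT EC50 (48 h exposure) divided by P. falciparum Dd2 EC50 (72 h SYBR Green I assay).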

[4] = system: HepG2; experiment: Cytotoxicity against human HepG2A16 cells after 48 hrs by MTT assay; assay type: cell-based; conditions: HepG2A16, 48 h
How it was run: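 HepG2 A16 cells seeded at 1 × 10^4 cells/well, adhered overnight. Exposed to seven ten-fold dilutions (100 µM–1 nM); drug-free medium as negative control. Medium with compound renewed at 24 h, total 48 h. MTT (5 mg/mL stock in PBS) added for 3 h, then supernatant removed and acidified isopropanol added for read-out.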

[5] = Selectivity index, ratio of EC50 for human HepG2A16 cells to EC50 for chloroquine-sensitive Plasmodium falciparum 3D7 infected in human erythrocyte; assay type: toxicity; conditions: read-out: Ratio EC50
How it was run: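 Selectivity index computed as HepG2 A16 MTT EC50 (48 h exposure) divided by P. falciparum 3D7 EC50 (72 h SYBR Green I assay).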

[6] = system: Plasmodium falciparum; experiment: Antimalarial activity against chloroquine-sensitive Plasmodium falciparum 3D7 infected in human erythrocyte assessed as growth inhibition by SYBR Green-1 assay; assay type: functional, organism-based; how it was run: as §1
[7] = system: Plasmodium falciparum; experiment: Antimalarial activity against chloroquine-sensitive Plasmodium falciparum 3D7; assay type: functional, organism-based
[8] = system: HepG2; experiment: Cytotoxicity against human HepG2A16 cells; assay type: cell-based
How it was run: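 HepG2 A16 cells seeded at 1 × 10^4 cells/well and left to adhere overnight. Exposed to 7 ten-fold dilutions (100 µM–1 nM), drug-free medium as negative control. Medium with compound renewed at 24 h, total 48 h exposure. Viability by MTT (5 mg/mL stock in PBS, 3 h), formazan dissolved in acidified isopropanol; EC50 reported.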

With CC(=O)N1CCC(c2c[nH]c3ccccc23)CC1 the inhibition at 5 µM [1] was < 10%.
With c1ccc2c(C3CCNCC3)c[nH]c2c1 the inhibition at 5 µM [1] was < 10%.
With c1ccc2c(C3CCN(CC4CCNCC4)CC3)c[nH]c2c1 the inhibition at 5 µM [1] was < 10%.
With Cc1c(CN2CCC(c3c[nH]c4ccccc34)CC2)c(=O)n(-c2ccccc2)n1C the inhibition at 5 µM [1] was < 10%.
CC(=O)n1cc(CN2CCC(c3c[nH]c4ccccc34)CC2)c2ccccc21 gave an inhibition at 5 µM [1] of 70%.
In the case of Oc1cccc2ccc(CN3CCC(c4c[nH]c5ccccc45)CC3)nc12, the inhibition at 5 µM [1] is reported as < 10%.
With c1ccc2c(C3CCN(Cc4csc5ccccc45)CC3)c[nH]c2c1 the inhibition at 5 µM [1] was 16%.
With c1ccc(CN2CCC(c3c[nH]c4ccccc34)CC2)cc1 the inhibition at 5 µM [1] was 15%.
For Cc1ccccc1CN1CCC(c2c[nH]c3ccccc23)CC1, the inhibition at 5 µM [1] was 11%.
For COc1cc(O)cc(OC)c1CN1CCC(c2c[nH]c3ccccc23)CC1, the inhibition at 5 µM [1] was < 10%.
With OCCOc1cccc(CN2CCC(c3c[nH]c4ccccc34)CC2)c1 the inhibition at 5 µM [1] was < 10%.
For COc1cc(Cl)c(CN2CCC(c3c[nH]c4ccccc34)CC2)c(Cl)c1OC, the inhibition at 5 µM [1] was < 10%.
Fc1ccc(CN2CCC(c3c[nH]c4ccccc34)CC2)cc1 showed an inhibition at 5 µM [1] of 14%.
In the case of FC(F)(F)c1ccc(CN2CCC(c3c[nH]c4ccccc34)CC2)cc1, the inhibition at 5 µM [1] is reported as < 10%.
In the case of O=Cc1ccc(CN2CCC(c3c[nH]c4ccccc34)CC2)cc1, the inhibition at 5 µM [1] is reported as 20%.
c1ccc2c(C3CCN(Cc4ccc(CN5CCC(c6c[nH]c7ccccc67)CC5)cc4)CC3)c[nH]c2c1 showed an EC50 [2] of 210 nM, a selectivity ratio [3] of 2.19 and an EC50 [4] of 460 nM. The selectivity ratio [5] was 5.75, the inhibition at 5 µM [1] was 100% and the EC50 [6] was 80 nM.
Molecule c1ccc2c(C3CCN(Cc4ccc(CN5CCOCC5)cc4)CC3)c[nH]c2c1 has an inhibition at 5 µM [1] of 66%.
Work on c1ccc2c(C3CCN(Cc4ccc(CN5CCCCC5)cc4)CC3)c[nH]c2c1 yielded an EC50 [2] of 2910 nM, an inhibition at 5 µM [1] of 100% and an EC50 [6] of 1350 nM.
For c1ccc2c(C3CCN(Cc4ccncc4)CC3)c[nH]c2c1, the inhibition at 5 µM [1] was < 10%.
For c1csc(CN2CCC(c3c[nH]c4ccccc34)CC2)c1, the inhibition at 5 µM [1] was < 10%.
With c1ccc2c(C3CCN(CC4CCCCC4)CC3)c[nH]c2c1 the inhibition at 5 µM [1] was < 10%.
CC(C)=CCC[C@H](C)CCN1CCC(c2c[nH]c3ccccc23)CC1 gave an inhibition at 5 µM [1] of 17%.
For O=C(c1ccccc1)N1CCC(c2c[nH]c3ccccc23)CC1, the inhibition at 5 µM [1] was < 10%.
In the case of COc1ccc(OC)c(C(=O)N2CCC(c3c[nH]c4ccccc34)CC2)c1, the inhibition at 5 µM [1] is reported as < 10%.
With O=C(c1ccc(F)cc1)N1CCC(c2c[nH]c3ccccc23)CC1 the inhibition at 5 µM [1] was < 10%.
Work on O=C(c1cccnc1)N1CCC(c2c[nH]c3ccccc23)CC1 yielded an EC50 [2] of 2950 nM, a selectivity ratio [3] of 4.33 and an EC50 [4] of 12800 nM. It also gave a selectivity ratio [5] of 3.37, an inhibition at 5 µM [1] of 100% and an EC50 [6] of 3800 nM.
In the case of O=C(c1cccs1)N1CCC(c2c[nH]c3ccccc23)CC1, the inhibition at 5 µM [1] is reported as < 10%.
Molecule O=C(c1ccncc1)N1CCC(c2c[nH]c3ccccc23)CC1 has an inhibition at 5 µM [1] of 14%.
With O=C(c1ccccn1)N1CCC(c2c[nH]c3ccccc23)CC1 the inhibition at 5 µM [1] was < 10%.
In the case of O=C(c1cnccn1)N1CCC(c2c[nH]c3ccccc23)CC1, the inhibition at 5 µM [1] is reported as < 10%.
O=C(c1ccc(C(=O)N2CCC(c3c[nH]c4ccccc34)CC2)cc1)N1CCC(c2c[nH]c3ccccc23)CC1 showed an inhibition at 5 µM [1] of 80%.
Clc1ccc2nccc(N3CCC(c4c[nH]c5ccccc45)CC3)c2c1 gave an EC50 [2] of 5010 nM, a selectivity ratio [3] of 0.85 and an EC50 [4] of 4240 nM. The selectivity ratio [5] was 0.67, the inhibition at 5 µM [1] was 32% and the EC50 [6] was 6300 nM.
In the case of O=C(c1ccccc1)N1CCC(C(=O)N2CCC(c3c[nH]c4ccccc34)CC2)CC1, the inhibition at 5 µM [1] is reported as < 10%.
For COc1cc(OC)cc(C(=O)N2CCC(C(=O)N3CCC(c4c[nH]c5ccccc45)CC3)CC2)c1, the inhibition at 5 µM [1] was 10%.
With O=C(c1ccc(F)cc1)N1CCC(C(=O)N2CCC(c3c[nH]c4ccccc34)CC2)CC1 the inhibition at 5 µM [1] was < 10%.
Molecule O=C(c1cccnc1)N1CCC(C(=O)N2CCC(c3c[nH]c4ccccc34)CC2)CC1 has an inhibition at 5 µM [1] of 30%.
With O=C(c1cccs1)N1CCC(C(=O)N2CCC(c3c[nH]c4ccccc34)CC2)CC1 the inhibition at 5 µM [1] was < 10%.
In the case of CC(=O)N1CCC(C(=O)N2CCC(c3c[nH]c4ccccc34)CC2)CC1, the inhibition at 5 µM [1] is reported as 10%.
Clc1ccc2nccc(N3CCC(CN4CCC(c5c[nH]c6ccccc56)CC4)CC3)c2c1 showed an EC50 [2] of 940 nM, a selectivity ratio [3] of 4.1 and an EC50 [4] of 3860 nM. The EC50 [7] was 34 nM, the selectivity ratio [5] was 16.1 and the EC50 [8] was > 10000 nM. It also gave an inhibition at 5 µM [1] of 100% and an EC50 [6] of 240 nM.
CCN(CC)Cc1cc(Nc2ccnc3cc(Cl)ccc23)ccc1O [AMODIAQUINE] showed an EC50 [2] of 12.3 nM and an EC50 [6] of 5.85 nM.
For C[C@H]1[C@H](OC(=O)CCC(=O)O)O[C@@H]2O[C@@]3(C)CC[C@H]4[C@H](C)CC[C@@H]1[C@@]24OO3 [ARTESUNATE], the EC50 [2] was 1.76 nM and the EC50 [6] was 1.97 nM.
Work on O=C1C(O)=C([C@H]2CC[C@H](c3ccc(Cl)cc3)CC2)C(=O)c2ccccc21 [ATOVAQUONE] yielded an EC50 [2] of 0.19 nM and an EC50 [6] of 0.35 nM.
For CCN(CC)CCCC(C)Nc1ccnc2cc(Cl)ccc12 (stereo unspecified) [CHLOROQUINE], the EC50 [2] was 285 nM and the EC50 [6] was 23 nM.
